# Data published in ChEMBL document CHEMBL5357047, “The development of thymol-isatin hybrids as broad-spectrum antibacterial agents with potent anti-MRSA activity” (RSC Med Chem, 2024).
# The source made the active and inactive calls. No cut-off for these calls is given here.
# What was measured:
# [1] = target: T1, 4,4'-diapophytoene synthase (Staphylococcus aureus) (UniProt A9JQL9); assay: Inhibition of CrtM in Methicillin-resistant Staphylococcus aureus assessed as inhibition of staphyloxanthin production by measuring reduction in 4,4'-diaponeurosporenic acid level at 1/4XMIC measured after 24 hrs by spectroscopic analysis
# T1 sequence (whole entry): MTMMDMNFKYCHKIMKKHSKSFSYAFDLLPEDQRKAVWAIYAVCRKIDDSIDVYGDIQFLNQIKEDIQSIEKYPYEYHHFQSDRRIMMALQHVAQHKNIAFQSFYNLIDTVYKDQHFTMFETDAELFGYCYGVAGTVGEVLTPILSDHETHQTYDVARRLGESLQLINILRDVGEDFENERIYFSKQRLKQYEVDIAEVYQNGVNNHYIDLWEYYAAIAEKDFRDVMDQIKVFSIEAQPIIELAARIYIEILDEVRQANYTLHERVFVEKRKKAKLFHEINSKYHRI
# How it was run: (§1)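 Cells pelleted, PBS-washed, extracted overnight in methanol at 37 °C. Supernatant absorbance read at 462 nm (staphyloxanthin), 286 nm (4,4′-diapophytoene), 435 nm (4,4′-diaponeurosporene) or 455 nm (4,4′-diaponeurosporenic acid). % inhibition = (control − treated)/control × 100.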
# [2] = test system: Staphylococcus epidermidis; assay: Antibacterial activity against Staphylococcus epidermidis MTCC 435 assessed as inhibition of bacterial growth measured after 48 hrs by broth microdilution method; assay type: functional
# Staphylococcus aureus [3] = assay: Anti-biofilm activity against Methicillin-resistant Staphylococcus aureus assessed as mean thickness of biofilm at 1/2XMIC measured after 48 hrs by crystal violet staining based phase contrast microscopy (reference value: 15.03+/-1.63 um); assay type: functional
# Staphylococcus aureus [4] = assay: Antibacterial activity against clinically isolated Methicillin-resistant Staphylococcus aureus assessed as inhibition of bacterial growth at 50 uM measured after 48 hrs by agar well diffusion method; assay type: functional; conditions: read-out: IZ
# Staphylococcus aureus [5] = assay: Anti-biofilm activity against Methicillin-resistant Staphylococcus aureus assessed as reduction in integrated density of biofilms at 1/2 to 2XMIC measured after 48 hrs by Syto-9 staining based fluorescence microscopy; assay type: functional, organism-based
# How it was run: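 After PBS washes, stained with SYTO-9 ([…]) 15 min at 25 °C and imaged by fluorescence microscopy (excitation 480 nm). Integrated density quantified from images. Triplicate, mean ± SD.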
# [6] = target: T1, 4,4'-diapophytoene synthase (Staphylococcus aureus); assay: Inhibition of CrtM in Methicillin-resistant Staphylococcus aureus assessed as inhibition of staphyloxanthin production by measuring reduction in 4,4'-diaponeurosporene level at 1/4XMIC measured after 24 hrs by spectroscopic analysis; how it was run: as §1
# Staphylococcus aureus [7] = assay: Anti-biofilm activity against Methicillin-resistant Staphylococcus aureus assessed as mean thickness of biofilm at 1XMIC measured after 48 hrs by crystal violet staining based phase contrast microscopy (reference value: 15.03+/-1.63 um); assay type: functional
# Staphylococcus aureus [8] = assay: Bactericidal activity against Methicillin-resistant Staphylococcus aureus assessed as reduction in colony formation units at 1 to 2XMIC measured after 48 hrs by time-kill assay; assay type: functional, organism-based
# How it was run: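 Samples taken at 1, 2, 4, 8, 12, 24 and 48 h, diluted in 0.9% saline and plated on Mueller Hinton agar (48 h, 37 °C). CFU counted and log10 CFU mL−1 plotted against time. Triplicate.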
# [9] = target: T1, 4,4'-diapophytoene synthase (Staphylococcus aureus); assay: Inhibition of CrtM in Methicillin-resistant Staphylococcus aureus assessed as reduction in staphyloxanthin level at 1/4XMIC measured after 24 hrs by spectroscopic analysis; how it was run: as §1
# Enterococcus faecalis = assay: Antibacterial activity against clinically isolated Enterococcus faecalis RBRJ015 assessed as inhibition of bacterial growth at 50 uM measured after 48 hrs by agar well diffusion method; assay type: functional; conditions: read-out: IZ
# [10] = Toxicity against Galleria mellonella assessed as metabolic activity of larva at 20 mg/kg measured every 12 hrs for 120 hrs; assay type: organism-based; conditions: in vivo
# How it was run: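 Uninfected Galleria mellonella larvae (0.2–0.4 g, ten per group) given 20 mg kg−1 compound, alongside untreated, PBS and PBS + 2% DMSO vehicle controls; held at 37 °C and checked every 12 h for 120 h. Larvae that turned black and gave no response to stimulus counted dead; percentage survival recorded.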
# Pseudomonas aeruginosa = assay: Antibacterial activity against Pseudomonas aeruginosa MTCC 424 assessed as inhibition of bacterial growth at 50 uM measured after 48 hrs by agar well diffusion method; assay type: functional; conditions: read-out: IZ
# [11] = Cytotoxicity against mouse L929 cells assessed as reduction in cell viability measured after 72 hrs by MTT assay; assay type: toxicity, cell-based
# How it was run: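 L929 cells (ATCC) grown in DMEM with 10% FBS and penicillin/streptomycin at 37 °C, 5% CO2; seeded at 5 × 10^3 cells per well and exposed to serial dilutions for 72 h, paclitaxel as positive control. MTT (5 mg mL−1), formazan dissolved in DMSO, absorbance at 490 nm; viability relative to control after blank subtraction; IC50 in μM.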
# Escherichia coli [12] = assay: Antibacterial activity against clinically isolated Escherichia coli RBRJ005 assessed as inhibition of bacterial growth at 50 uM measured after 48 hrs by agar well diffusion method; assay type: functional; conditions: read-out: IZ
# Staphylococcus aureus [13] = assay: Anti-biofilm activity against Methicillin-resistant Staphylococcus aureus assessed as mean thickness of biofilm at 2XMIC measured after 48 hrs by crystal violet staining based phase contrast microscopy (reference value: 15.03+/-1.63 um); assay type: functional
# Klebsiella pneumoniae = assay: Antibacterial activity against Klebsiella pneumoniae MTCC 109 assessed as inhibition of bacterial growth at 50 uM measured after 48 hrs by agar well diffusion method; assay type: functional; conditions: read-out: IZ
# Escherichia coli [14] = assay: Antibacterial activity against Escherichia coli MTCC 119 assessed as inhibition of bacterial growth at 50 uM measured after 48 hrs by agar well diffusion method; assay type: functional; conditions: read-out: IZ
# Staphylococcus aureus [15] = assay: Anti-biofilm activity against Methicillin-resistant Staphylococcus aureus assessed as biofilm volume/area at 2XMIC measured after 48 hrs by crystal violet staining based phase contrast microscopy (reference value: 18.37 +/-1.14 um3/um2); assay type: functional
# Staphylococcus aureus [16] = assay: Antibacterial activity against Methicillin-resistant Staphylococcus aureus infected in Galleria mellonella assessed as larva's survival rate at 5 to 10 mg/kg measured after 24 to 48 hrs; assay type: functional; conditions: dose 5-10 mg/kg, time 24-48 hrs
# How it was run: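 Galleria mellonella larvae (0.2–0.4 g, 10 per group) injected in the last proleg with MRSA at 5 × 10^8 ± 0.2 cells per larva, then given 2.5, 5 or 10 mg kg−1. Controls: untreated, PBS, and PBS + 2% DMSO vehicle. Held at 37 °C and checked every 12 h; larvae that were black and unresponsive counted dead. Bacterial burden by CFU at 0, 24 and 48 h.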
# Escherichia coli [17] = assay: Antibacterial activity against clinically isolated Escherichia coli RBRJ013 assessed as inhibition of bacterial growth at 50 uM measured after 48 hrs by agar well diffusion method; assay type: functional; conditions: read-out: IZ
# Staphylococcus aureus [18] = assay: Bactericidal activity against clinically isolated Staphylococcus aureus RBRJ010 assessed as inhibition of bacterial growth measured after 48 hrs by agar plate method; assay type: functional
# How it was run: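 MBC: 10 μL from wells showing no INT colour change after broth microdilution subcultured on drug-free Mueller Hinton agar, 48 h at 37 °C aerobically; lowest concentration with no visible growth taken as MBC (μM). Triplicate.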
# Enterobacter cloacae = assay: Antibacterial activity against clinically isolated Enterobacter cloacae RBRJ017 assessed as inhibition of bacterial growth at 50 uM measured after 48 hrs by agar well diffusion method; assay type: functional; conditions: read-out: IZ
# [19] = Selectivity index, ratio of IC50 for cytotoxicity against mouse L929 cells to MIC for antibacterial activity against clinically isolated Methicillin-resistant Staphylococcus aureus; assay type: toxicity, cell-based; conditions: read-out: Selectivity Index
smiles,measurement,setting,value
Cc1ccc(C(C)C)c(OCc2cn(CCCN3C(=O)C(=O)c4ccccc43)nn2)c1,inhibition,[1],86%
same,MIC,[2],3.9 µM
same,Activity,Staphylococcus aureus [3],2.97 um
same,zone of inhibition at 50 µM,Staphylococcus aureus [4],28.8 mm
same,Activity,Staphylococcus aureus [5],Active
same,inhibition,[6],85%
same,Activity,Staphylococcus aureus [7],1.11 um
same,Activity,Staphylococcus aureus [8],Active
same,inhibition,[9],86%
same,zone of inhibition at 50 µM,Enterococcus faecalis,20.2 mm
same,Activity,[10],Non-Toxic
same,zone of inhibition at 50 µM,Pseudomonas aeruginosa,22.3 mm
same,IC50 at 72 h,[11],125 µM
same,zone of inhibition at 50 µM,Escherichia coli [12],19.3 mm
same,Activity,Staphylococcus aureus [13],0.16 um
same,zone of inhibition at 50 µM,Klebsiella pneumoniae,21.4 mm
same,zone of inhibition at 50 µM,Escherichia coli [14],22.1 mm
same,Activity,Staphylococcus aureus [15],0.69 um3/um2
same,Activity,Staphylococcus aureus [16],90%
same,zone of inhibition at 50 µM,Escherichia coli [17],20.3 mm
same,MBC,Staphylococcus aureus [18],3.9 µM
same,zone of inhibition at 50 µM,Enterobacter cloacae,19.2 mm
same,selectivity ratio,[19],65
